Experimental data taken from ChEMBL document CHEMBL3244396, “Synthesis and antileukemic activity of 5-substituted 2,3-dihydro-6,7-bis(hydroxymethyl)-1H-pyrrolizine diesters” (J Med Chem, 1977).
≈ marks a conversion by molar mass, not a printed value.

Assays:
L1210 [1] = assay: Antileukemic activity against mouse L1210 cells allografted in female BDF1 mouse assessed as host mean survival time at 200 mg/kg, ip administered daily for 9 days as Klucel suspension starting 24 hrs after tumor inoculation relative to control; type: functional; conditions: route intraperitoneal
Method in brief: (§1)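 L1210 leukemia given as an ascitic fluid cell inoculum, ip, to mice of the strain and sex in each line. Test material was given ip for nine daily doses starting 24 h after inoculation, in a Klucel (hydroxypropylcellulose) suspension. Read-out is mean survival time as %T/C versus controls, with >125 taken as significant.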

L1210 [2] = assay: Antileukemic activity against mouse L1210 cells allografted in female BDF1 mouse assessed as change in body weight at 100 mg/kg, ip administered daily for 9 days as Klucel suspension starting 24 hrs after tumor inoculation; type: functional; conditions: route intraperitoneal
Method in brief: (§2)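 Ascitic fluid carrying L1210 cells was inoculated ip. Compound was given ip as a Klucel (hydroxypropylcellulose) suspension in nine daily doses, starting 24 h after inoculation. Body-weight difference (treated minus control) was recorded on day 5. Survival was scored as %T/C of mean survival time.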

P388 [3] = assay: Antitumor activity against mouse P388 cells allografted in female CDF1 mouse assessed as disease cures by measuring 30-days host survival at 100 mg/kg, ip administered daily for 9 days as Klucel suspension starting 24 hrs after tumor inoculation relative to control; type: functional; conditions: route intraperitoneal
Method in brief: (§3)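 P388 leukemia given as an ascitic fluid cell inoculum, ip, to mice of the strain and sex in each line. Nine daily ip doses were given in a Klucel (hydroxypropylcellulose) suspension, starting 24 h after inoculation. Read-out is median survival time as %T/C, with >125 taken as significant; a "cure" means 30-day survival.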

Mus musculus [4] = assay: Toxicity in female CDF1 mouse allografted with mouse P388 cells assessed as animal survival at 50 mg/kg, ip administered daily for 9 days as Klucel suspension starting 24 hrs after tumor inoculation; type: organism-based; set-up: dose 50 mg/kg, route intraperitoneal; conditions: in vivo
Method in brief: (§4)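 P-388 leukemia ascitic fluid inoculated ip. Compound given ip as a suspension in Klucel (hydroxypropylcellulose), once daily for nine doses beginning 24 h post-inoculation. Acute toxicity assessed as toxicity-day survivors per group. Survival was followed up to 30 days, with 30-day survival counted as "cure". Follows NCI screening protocols.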

P388 [5] = assay: Antitumor activity against mouse P388 cells allografted in female CDF1 mouse assessed as disease cures by measuring 30-days host survival at 200 mg/kg, ip administered daily for 9 days as Klucel suspension starting 24 hrs after tumor inoculation relative to control; type: functional; conditions: route intraperitoneal; method in brief: as §3
Mus musculus [6] = assay: Toxicity in female BDF1 mouse allografted with mouse L1210 cells assessed as animal survival at 200 mg/kg, ip administered daily for 9 days as Klucel suspension starting 24 hrs after tumor inoculation measured on fifth day; type: organism-based; set-up: dose 200 mg/kg, route intraperitoneal; conditions: in vivo
Method in brief: (§5)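 L1210 leukemia passaged as ascitic fluid and inoculated ip. Test agent given ip as a Klucel (hydroxypropylcellulose) suspension, nine daily doses starting 24 h after tumor inoculation. Acute toxicity read as toxicity-day survivors per group (out of 6), recorded on day 5. Animal weight difference T − C was also recorded. Follows NCI screening protocols.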

Mus musculus [7] = assay: Toxicity in female BDF1 mouse allografted with mouse L1210 cells assessed as animal survival at 50 mg/kg, ip administered daily for 9 days as Klucel suspension starting 24 hrs after tumor inoculation measured on fifth day; type: organism-based; set-up: dose 50 mg/kg, route intraperitoneal; conditions: in vivo; method in brief: as §5
Mus musculus [8] = assay: Toxicity in female CDF1 mouse allografted with mouse P388 cells assessed as animal survival at 100 mg/kg, ip administered daily for 9 days as Klucel suspension starting 24 hrs after tumor inoculation; type: organism-based; set-up: dose 100 mg/kg, route intraperitoneal; conditions: in vivo; method in brief: as §4
Mus musculus [9] = assay: Toxicity in female BDF1 mouse allografted with mouse L1210 cells assessed as animal survival at 100 mg/kg, ip administered daily for 9 days as Klucel suspension starting 24 hrs after tumor inoculation measured on fifth day; type: organism-based; set-up: dose 100 mg/kg, route intraperitoneal; conditions: in vivo
Method in brief: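 Female BDF1 mice bearing ip ascitic L1210 inoculum got nine daily ip doses in a Klucel suspension, starting 24 h after tumor inoculation. Toxicity was scored as toxicity-day survivors out of the group, recorded on the fifth day. Animal weight difference (T − C) was also tabulated.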

[10] = Cytotoxicity against human 9KB cells treated as ethanol solution; type: functional; conditions: read-out: ED50 (the source's name)
Method in brief: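 Compound applied as an ethanol solution; activity read out as ED50 under the general screening protocol.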

L1210 [11] = assay: Antileukemic activity against mouse L1210 cells allografted in female BDF1 mouse assessed as host mean survival time at 50 mg/kg, ip administered daily for 9 days as Klucel suspension starting 24 hrs after tumor inoculation relative to control; type: functional; conditions: route intraperitoneal; method in brief: as §1
L1210 [12] = assay: Antileukemic activity against mouse L1210 cells allografted in female BDF1 mouse assessed as host mean survival time at 100 mg/kg, ip administered daily for 9 days as Klucel suspension starting 24 hrs after tumor inoculation relative to control; type: functional; conditions: route intraperitoneal; method in brief: as §1
L1210 [13] = assay: Antileukemic activity against mouse L1210 cells allografted in female BDF1 mouse assessed as change in body weight at 200 mg/kg, ip administered daily for 9 days as Klucel suspension starting 24 hrs after tumor inoculation; type: functional; conditions: route intraperitoneal; method in brief: as §2
P388 [14] = assay: Antitumor activity against mouse P388 cells allografted in female CDF1 mouse assessed as change in body weight at 50 mg/kg, ip administered daily for 9 days as Klucel suspension starting 24 hrs after tumor inoculation; type: functional; conditions: route intraperitoneal
Method in brief: (§6)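 Ascitic fluid carrying P388 cells was inoculated ip. Compound was given ip in nine daily doses, starting 24 h after inoculation, in Klucel (hydroxypropylcellulose) suspension or in saline with Tween-80. Body-weight difference (treated minus control) was recorded on day 5. Survival was scored as %T/C of median survival time, and 30-day survival counted as cure.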

P388 [15] = assay: Antitumor activity against mouse P388 cells allografted in female CDF1 mouse assessed as change in body weight at 100 mg/kg, ip administered daily for 9 days as Klucel suspension starting 24 hrs after tumor inoculation; type: functional; conditions: route intraperitoneal; method in brief: as §6
P388 [16] = assay: Antitumor activity against mouse P388 cells allografted in female CDF1 mouse assessed as change in body weight at 200 mg/kg, ip administered daily for 9 days as Klucel suspension starting 24 hrs after tumor inoculation; type: functional; conditions: route intraperitoneal; method in brief: as §6
L1210 [17] = assay: Antileukemic activity against mouse L1210 cells allografted in female BDF1 mouse assessed as change in body weight at 50 mg/kg, ip administered daily for 9 days as Klucel suspension starting 24 hrs after tumor inoculation; type: functional; conditions: route intraperitoneal; method in brief: as §2
P388 [18] = assay: Antitumor activity against mouse P388 cells allografted in female CDF1 mouse assessed as disease cures by measuring 30-days host survival at 50 mg/kg, ip administered daily for 9 days as Klucel suspension starting 24 hrs after tumor inoculation relative to control; type: functional; conditions: route intraperitoneal; method in brief: as §3

CNC(=O)OCc1c(COC(=O)NC)c(C(F)(F)F)n2c1CCC2
T/C (L1210 [1]): 98%
Activity (L1210 [2]): -0.8 g
T/C (P388 [3]): 116%
Activity (Mus musculus [4]): Non-toxic
T/C (P388 [5]): 82%
Activity (Mus musculus [6]): Non-toxic
Activity (Mus musculus [7]): Non-toxic
Activity (Mus musculus [8]): Non-toxic
Activity (Mus musculus [9]): Non-toxic
EC50 [10]: 2.5 µg/mL (≈ 7.16 µM)
T/C (L1210 [11]): 104%
T/C (L1210 [12]): 100%
Activity (L1210 [13]): -0.2 g
Activity (P388 [14]): 1.4 g
Activity (P388 [15]): -0.4 g
Activity (P388 [16]): -1.5 g
Activity (L1210 [17]): -0.1 g
T/C (P388 [18]): 117%
